{"source": "paper PMC3230563", "about": "(International Journal of Nanomedicine, 2011)", "key": {"rat": {"test_system": "rat", "conditions": "oral, no reference given; cited from earlier work"}, "[1]": {"assay": "In vivo pharmacokinetics in rats", "parameters": "species or system Male Wistar rats", "conditions": "for half-life: T1/2, rat; for Tmax: Tmax average", "procedure,_shortened": "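Fasted (12 h) male Wistar rats under 0.5% isoflurane received 200 μg/kg in isotonic solution by tail-vein bolus (n = 4). Serial intracardiac blood went into 0.109 M citrate from 2 min to 24 h, and plasma was stored at −20°C. Concentration came from an anti-Xa chromogenic calibration curve, with over-range samples diluted in human normal plasma. Noncompartmental PK used trapezoidal AUC; bioavailability was the dose-corrected oral/IV AUC ratio.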"}, "[2]": {"conditions": "male, Wistar, rat, plasma, iv, 200 ug/kg"}, "[3]": {"conditions": "male, Wistar, rat, plasma, iv, 200 ug/kg, IV bolus"}, "[4]": {"conditions": "male, Wistar, rat, plasma, po, 5 mg/kg"}, "[5]": {"conditions": "male, Wistar, rat, plasma, po, 5 mg/kg, 5 mg/kg Fp"}, "[6]": {"conditions": "male, Wistar, rat, plasma, sc, 200 ug/kg"}, "[7]": {"conditions": "rat, IV bolus, 200 μg/kg, listed as IV Fp solution"}}}
{"smiles": "CCCCCCCCCCCCCCCC[N+](C)(C)C", "note": "[CTAB, hexadecyltrimethyl ammonium bromide]", "values": [{"measurement": "LD50", "setting": "rat", "result": 410, "unit": "mg/kg"}]}
{"smiles": "CO[C@H]1O[C@H](COS(=O)(=O)O)[C@@H](O[C@@H]2O[C@@H](C(=O)O)[C@@H](O[C@H]3O[C@H](COS(=O)(=O)O)[C@@H](O[C@@H]4O[C@H](C(=O)O)[C@@H](O[C@H]5O[C@H](COS(=O)(=O)O)[C@@H](O)[C@H](O)[C@H]5NS(=O)(=O)O)[C@H](O)[C@H]4O)[C@H](OS(=O)(=O)O)[C@H]3NS(=O)(=O)O)[C@H](O)[C@H]2OS(=O)(=O)O)[C@H](O)[C@H]1NS(=O)(=O)O", "note": "[Fp, fondaparinux]", "values": [{"measurement": "AUC(0-inf)", "setting": "[1]; [2]", "result": 2300, "unit": "ng·h/mL"}, {"measurement": "Cmax", "setting": "[1]; [2]", "result": "1420 ± 120", "unit": "ng/mL"}, {"measurement": "bioavailability", "setting": "[1]; male, Wistar, rat, plasma, iv, 200 ug/kg, Absolute bioavailability, IV bolus, 200 μg/kg (reference)", "result": 100, "unit": "%"}, {"measurement": "MRT", "setting": "[1]; male, Wistar, rat, plasma, iv, 200 ug/kg, MRT, IV bolus", "result": 1.17, "unit": "h"}, {"measurement": "half-life", "setting": "[1]; [3]", "result": 1.8, "unit": "h"}, {"measurement": "Tmax", "setting": "[1]; [3]", "result": 0.0333, "unit": "h"}, {"measurement": "AUC(0-inf)", "setting": "[1]; [4]", "result": 812, "unit": "ng·h/mL"}, {"measurement": "Cmax", "setting": "[1]; [4]", "result": "60 ± 20", "unit": "ng/mL"}, {"measurement": "MRT", "setting": "[1]; male, Wistar, rat, plasma, po, 5 mg/kg, MRT, 5 mg/kg Fp", "result": 1.36, "unit": "h"}, {"measurement": "half-life", "setting": "[1]; [5]", "result": "0.862 ± 0.607", "unit": "h"}, {"measurement": "Tmax", "setting": "[1]; [5]", "result": 2, "unit": "h"}, {"measurement": "AUC(0-inf)", "setting": "[1]; [6]", "result": 2570, "unit": "ng·h/mL"}, {"measurement": "Cmax", "setting": "[1]; [6]", "result": "836 ± 190", "unit": "ng/mL"}, {"measurement": "MRT", "setting": "[1]; male, Wistar, rat, plasma, sc, 200 ug/kg, MRT", "result": 3.87, "unit": "h"}, {"measurement": "half-life", "setting": "[1]; [6]", "result": "1.47 ± 1.4", "unit": "h"}, {"measurement": "Tmax", "setting": "[1]; [6]", "result": "≤ 1", "unit": "h"}, {"measurement": "anti-Xa level in rat plasma", "setting": "[1]; oral Fp solution alone, 0.5, 2 mg/kg, limit of quantification 0.01 μg/mL", "result": "below the limit of quantification"}, {"measurement": "Clearance", "setting": "[1]; rat, IV bolus, 200 μg/kg", "result": "490.52 ± 14.74", "unit": "µL/min"}, {"measurement": "MRT", "setting": "[1]; [7]", "result": "1.8028 ± 0.4345", "unit": "h"}, {"measurement": "T1/2", "setting": "[1]; [7]", "result": "1.175 ± 0.2938", "unit": "h"}, {"measurement": "Clearance", "setting": "[1]; rat, SC, 200 μg/kg", "result": "493.89 ± 5.478", "unit": "µL/min"}, {"measurement": "Absolute bioavailability", "setting": "[1]; rat, SC, 200 μg/kg, dose corrected AUC versus IV, listed as SC Fp solution", "result": "115.84 ± 17.92 (4) %"}, {"measurement": "Tmax average", "setting": "[1]; rat, SC, 200 μg/kg, listed as SC Fp solution", "result": 1, "unit": "h"}, {"measurement": "Clearance", "setting": "[1]; rat, oral, 5 mg/kg Fp", "result": "455.43 ± 14.51", "unit": "µL/min"}]}
{"smiles": "CCCCCCCCCCCCCCCCCCN", "note": "[SA, stearylamine]", "values": [{"measurement": "LD50", "setting": "rat", "result": 1395, "unit": "mg/kg"}]}
